The RNAGym collection of RNA variant scans (doi:10.1126/science.aae0568)
This sample holds only a part of the variants without activity.

B1: tRNA (parent)
chain: GUUCCGUUGGCGUAAUGGUAACGCGUCUCCCUCCUAAGGAGAAGACUGCGGGUUCGAGUCCCGUACGGAACG

Variants of: B1
Assay: yeast fitness relative to wild type (ratio to wild type); higher = fitter; tRNA-Arg(CCU), competitive growth, 37 C, YPD
How it was run: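 Start and end populations of a pooled competition were compared by 100-nucleotide paired-end sequencing of gene amplicons. The Saccharomyces cerevisiae strains carried tRNA-Arg(CCU) gene variants at the native genomic locus, synthesised with a 3% per-site mutation rate at 69 sites, and competed in YPD at 37°C for 24 hours in six parallel replicates. Darwinian fitness relative to wild type was based on the change in genotype frequencies. Genotypes required ≥ 100 starting reads, and estimates < 0.5 were set to 0.5.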

A14G C24G G44C G58C G68U and A14G C24G G50A C55G cannot be ordered by yeast fitness: no more than 0.5 for the first, no more than 0.5 for the second.

A14G C24G G52A and A14G C24U A43C A70U cannot be ordered by yeast fitness: no more than 0.5 for the first, no more than 0.5 for the second.

Going from A14G C24U A57G to A14G C24U C30U C60A, the yeast fitness falls from 0.639 to no more than 0.5.

Compared with A14G C24U C49U, A14G C24U C55A G63C is lower in yeast fitness: 0.675 for the first, no more than 0.5 for the second.

A14G C24U G48C C66A and A14G C24U G52A C60U cannot be ordered by yeast fitness: no more than 0.5 for the first, no more than 0.5 for the second.

Compared with A14G C27A A45U G67C, A14G C27A U54G is lower in yeast fitness: 0.521 for the first, no more than 0.5 for the second.

Going from A14G C27G to A14G C27G A65U G68U, the yeast fitness falls from 0.562 to no more than 0.5.

Compared with A14G C27G C30U C31G, A14G C27G C34G A37U is lower in yeast fitness: 0.76 for the first, 0.61 for the second.

First: A14G C27G C62U
Second: A14G C27U C46A
The yeast fitness of the first is lower: no more than 0.5 for the first, 0.673 for the second.

A14G C27U C49A U53A C61U and A14G C27U U47A C62U C66U cannot be ordered by yeast fitness: no more than 0.5 for the first, no more than 0.5 for the second.

A14G C29A A37G and A14G C29A C31A A40C G44A U59A cannot be ordered by yeast fitness: no more than 0.5 for the first, no more than 0.5 for the second.

Compared with A14G C29A C62U, A14G C29G is higher in yeast fitness: no more than 0.5 for the first, 0.564 for the second.

A14G C29G A36U C46G and A14G C29G A37G C46U C66G cannot be ordered by yeast fitness: no more than 0.5 for the first, no more than 0.5 for the second.

A14G C29G A37G C66G and A14G C29G A42C cannot be ordered by yeast fitness: no more than 0.5 for the first, no more than 0.5 for the second.

First: A14G C29G C31U
Second: A14G C29G C33U
The yeast fitness of the first is higher: 0.6 for the first, 0.55 for the second.

Going from A14G C29G C46U A57G C61U to A14G C29U G39A, the yeast fitness rises from no more than 0.5 to 0.574.

Going from A14G C29U G41A U54G C55U A69U to A14G C30A, the yeast fitness rises from no more than 0.5 to 0.861.

A14G C30A C34A A43C and A14G C30A C34A A43C A65C A70C cannot be ordered by yeast fitness: no more than 0.5 for the first, no more than 0.5 for the second.

Going from A14G C30A C34A A43C C62U to A14G C30A C34G, the yeast fitness rises from no more than 0.5 to 0.508.

First: A14G C30G
Second: A14G C30G A45G
The yeast fitness of the first is higher: 0.591 for the first, 0.585 for the second.

First: A14G C30U A45U
Second: A14G C30U C46A
The yeast fitness of the first is lower: 0.675 for the first, 0.763 for the second.

Going from A14G C30U C46A G50A to A14G C30U C46U G50A A69G, the yeast fitness rises from no more than 0.5 to 0.704.

Compared with A14G C31A A43G, A14G C31A C34G A43C is lower in yeast fitness: 0.679 for the first, no more than 0.5 for the second.

Going from A14G C31A G44C C60G to A14G C31G, the yeast fitness rises from no more than 0.5 to 0.945.

A14G C31G A37U A57C A69U and A14G C31G A43U C46G A70U cannot be ordered by yeast fitness: no more than 0.5 for the first, no more than 0.5 for the second.

A14G C31G A57C A65C and A14G C31U A42G C62U A69C cannot be ordered by yeast fitness: no more than 0.5 for the first, no more than 0.5 for the second.

Going from A14G C31U C33U A45C G48A to A14G C31U C34U G38A C46U, the yeast fitness falls from 0.626 to no more than 0.5.

Compared with A14G C31U G68C, A14G C34A C62G G68C is higher in yeast fitness: no more than 0.5 for the first, 0.763 for the second.

A14G C34G A43C C62A C66A and A14G C34G A43C C62U cannot be ordered by yeast fitness: no more than 0.5 for the first, no more than 0.5 for the second.

A14G C34G A45U and A14G C34G A65U C66A cannot be ordered by yeast fitness: no more than 0.5 for the first, no more than 0.5 for the second.

A14G C34G C60G A70C and A14G C34G G63C G67C cannot be ordered by yeast fitness: no more than 0.5 for the first, no more than 0.5 for the second.

Compared with A14G C34U, A14G C34U G52A C66U A70U is lower in yeast fitness: 0.62 for the first, no more than 0.5 for the second.

First: A14G C46A
Second: A14G C46U G50C C55U A57U C62G A70U
The yeast fitness of the first is higher: 0.873 for the first, 0.54 for the second.

First: A14G C49A
Second: A14G C49G A69U
The yeast fitness of the first is higher: 0.694 for the first, 0.566 for the second.

Going from A14G C55G to A14G C61U, the yeast fitness rises from 0.583 to 0.934.

First: A14G C62G
Second: A14G C66A
The yeast fitness of the first is higher: 0.688 for the first, 0.656 for the second.

Compared with A14G C66U, A14G G17A A57C is lower in yeast fitness: 0.891 for the first, no more than 0.5 for the second.

A14G G17A G23A U28G and A14G G17A G44C A65U cannot be ordered by yeast fitness: no more than 0.5 for the first, no more than 0.5 for the second.

A14G G17C A36C G48A C49G G51A and A14G G17C A36C G48A C49G G51A A70C cannot be ordered by yeast fitness: no more than 0.5 for the first, no more than 0.5 for the second.

A14G G17C C22G and A14G G17C G39A A69C cannot be ordered by yeast fitness: no more than 0.5 for the first, no more than 0.5 for the second.

Compared with A14G G18A, A14G G18A C22G is lower in yeast fitness: 0.63 for the first, no more than 0.5 for the second.

Variant A14G G18A U26A G50A has a yeast fitness of no more than 0.5.
